The values that follow come from ChEMBL document CHEMBL4229472, “Surface Probing by Fragment-Based Screening and Computational Methods Identifies Ligandable Pockets on the von Hippel-Lindau (VHL) E3 Ubiquitin Ligase” (J Med Chem, 2018).

SMILES strings stand for the structures.

Test [1] has as its target Von Hippel-Lindau disease tumor suppressor/Elongin B/Elongin C (Homo sapiens) (UniProt P40337+Q15370+Q15369). The experiment in a line: Binding affinity to N-terminal His6 tagged VHL (54 to 213 residues)/ELoC (17 to 112 residues)/EloB (1 to 120 residues) (unknown origin) complex expressed in Escherichia coli BL21(DE3) assessed as change in melting temperature at 1 mM by Sypro orange dye based differential scanning fluorimetric analysis. The gist of the method: (§1)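 Thermal shift screen with each fragment tested as a singleton. Unfolding temperature is followed with a fluorescent dye that binds preferentially to unfolded protein. For line 1 the target is VCB alone. For line 3 it is VCB preincubated with HIF-1α peptide (VCBH), which separates binders of the HIF site from binders elsewhere in the complex.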
(Differential scanning fluorimetry follows unfolding on heating by fluorescence.)

The target of test [2] is Von Hippel-Lindau disease tumor suppressor/Elongin B/Elongin C (Homo sapiens, UniProt P40337). In words: Binding affinity to N-terminal His6 tagged VHL (54 to 213 residues)/ELoC (17 to 112 residues)/EloB (1 to 120 residues) (unknown origin) complex expressed in Escherichia coli BL21(DE3) assessed as dissociation constant by ITC method.
The target of test [3] is T1, von Hippel-Lindau disease tumor suppressor/Elongin-C/Elongin-B/HIF1A (Homo sapiens) (UniProt Q16665+P40337+Q15370+Q15369). In words: Binding affinity to N-terminal His6 tagged VHL (54 to 213 residues)/ELoC (17 to 112 residues)/EloB (1 to 120 residues)/HIF-1alpha (unknown origin) complex expressed in Escherichia coli BL21(DE3) assessed as change in melting temperature at 1 mM by Sypro orange dye based differential scanning fluorimetric analysis. The gist of the method:
as §1

The target in test [4] is T1, von Hippel-Lindau disease tumor suppressor/Elongin-C/Elongin-B/HIF1A (Homo sapiens). The experiment in a line: Binding affinity to N-terminal His6 tagged VHL (54 to 213 residues)/ELoC (17 to 112 residues)/EloB (1 to 120 residues)/HIF-1alpha (unknown origin) complex expressed in Escherichia coli BL21(DE3) assessed as change in melting temperature at 1 mM in presence of DEALA-Hyp-YIPMDDDFQLRSF by differential scanning fluorimetry.

As usually defined, the ΔTm is the shift of the melting midpoint relative to a reference. A word on the Kd: it is the equilibrium constant for the complex coming apart. In the case of `OCc1ccc(-n2cccc2)cc1`, the ΔTm in test [1] and in test [3] was above 0.5 °C throughout. For the same compound, the Kd in test [2] worked out at 5 mM.
As for `O=C1CCSc2ccc(Cl)cc21`, the figures for the ΔTm in test [4], in test [1] and in test [3] were 1.2 °C, above 0.5 °C and above 0.5 °C, respectively. In addition, in test [2], the Kd was 6.7 mM.
Turning to `COC(=O)c1cc2occc2[nH]1`, the ΔTm was 0.7 °C in test [4], above 0.5 °C in test [1] and above 0.5 °C in test [3].
